In ChEMBL document CHEMBL1123814, “Synthesis and beta-lactamase inhibitory properties of 2 beta-[(1,2,3-triazol-1-yl)methyl]-2 alpha-methylpenam-3 alpha-carboxylic acid 1,1-dioxide and related triazolyl derivatives” (J Med Chem, 1987):
Converted amounts (≈) assume the structure as drawn.

Columns and labels:
[1] = tested on: Escherichia coli; test: Minimum inhibitory concentration against 30 strains of Escherichia coli; format: functional
[2] = tested on: Serratia marcescens; test: Growth inhibition against Beta lactamase producing bacteria, Serratia marcescens was determined for the compound in the combination with Ampicillin; format: functional
Procedure, shortened: (§1)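 Bacteria (β-lactamase producers) were grown in Mueller Hinton broth and diluted to 10⁷ cfu/mL. They were inoculated into the same medium containing ampicillin plus triazole and incubated at 37 °C for 20 h. The MIC was the lowest concentration leaving the medium free of turbidity.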

[3] = tested on: Proteus mirabilis; test: Growth inhibition against Beta lactamase producing bacteria, Proteus mirabilis (121K) was determined for the compound in the combination with Ampicillin; format: functional; procedure, shortened: as §1
[4] = tested on: Staphylococcus aureus; test: Growth inhibition against Beta lactamase producing bacteria, Staphylococcus aureus (ATCC90124) was determined for the compound in the combination with Ampicillin; format: functional; procedure, shortened: as §1
[5] = tested on: Proteus vulgaris; test: Growth inhibition against Beta lactamase producing bacteria, Proteus vulgaris (IID OX-19)was determined for the compound in the combination with Ampicillin; format: functional; procedure, shortened: as §1
[6] = tested on: Escherichia coli; test: Growth inhibition against Beta lactamase producing bacteria, Escherichia coli (TH-13) was determined for the compound in the combination with Ampicillin; format: functional; procedure, shortened: as §1
[7] = tested on: Escherichia coli; test: Growth inhibition against Beta lactamase producing bacteria, Escherichia coli (TH-397) was determined for the compound in the combination with Ampicillin; format: functional; procedure, shortened: as §1
[8] = tested on: Staphylococcus aureus; test: Growth inhibition against Beta lactamase producing bacteria, Staphylococcus aureus (S-54K) was determined for the compound in the combination with Ampicillin; format: functional; procedure, shortened: as §1
[9] = tested on: Escherichia coli; test: Minimum inhibitory concentration of Ampicillin required for growth inhibition of Beta lactamase producing bacteria Clinically isolated Escherichia coli (TH-397); format: functional
Procedure, shortened: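 Broth microdilution in Mueller Hinton broth. Ampicillin was tested with the triazole fixed at 10 µg/mL against a β-lactamase-producing clinical isolate, with an inoculum of 10⁷ cfu/mL. Plates were incubated at 37 °C for 20 h. The MIC was the lowest concentration that left the medium free of turbidity.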

[10] = tested on: Staphylococcus aureus; test: Minimum inhibitory concentration of Ampicillin required for growth inhibition of Beta lactamase producing bacteria Staphylococcus aureus (S-54K); format: functional
Procedure, shortened: (§2)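 The inoculum was 10⁷ cfu/mL, incubated at 37 °C for 20 h. The MIC was the lowest concentration that left the medium free of turbidity.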

[11] = tested on: Proteus vulgaris; test: Minimum inhibitory concentration of Ampicillin required for growth inhibition of Beta lactamase producing bacteria Proteus vulgaris (IID OX-19); format: functional
Procedure, shortened: (§3)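 Micro broth dilution MIC of ampicillin tested on its own. β-Lactamase-producing bacteria were grown in Mueller Hinton broth and inoculated at 10⁷ cfu/mL into medium containing ampicillin.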

[12] = tested on: Staphylococcus aureus; test: Minimum inhibitory concentration of Ampicillin required for growth inhibition of Beta lactamase producing bacteria Staphylococcus aureus (ATCC90124); format: functional; procedure, shortened: as §2
[13] = tested on: Serratia marcescens; test: Minimum inhibitory concentration of Ampicillin required for growth inhibition of Beta lactamase producing bacteria Serratia marcescens; format: functional; procedure, shortened: as §3
[14] = tested on: Proteus mirabilis; test: Minimum inhibitory concentration of Ampicillin required for growth inhibition of Beta lactamase producing bacteria Proteus mirabilis (121K); format: functional; procedure, shortened: as §3
[15] = tested on: Escherichia coli; test: Minimum inhibitory concentration of Ampicillin required for growth inhibition of Beta lactamase producing bacteria Clinically isolated Escherichia coli (TH-13); format: functional; procedure, shortened: as §2
[16] = Inhibitory activity against cephalosporinase from Proteus morganii TH-64 using cephalothin (40 uM) as a substrate; parameters: species or system Morganella morganii
Procedure, shortened: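 Isolated β-lactamases were tested by the microiodometric assay, with each line's substrate at 40 μM.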

[17] = molecular target: Beta-lactamase OXA-1 (Escherichia coli, UniProt P13661); test: Inhibitory activity against Beta-lactamase type OXA1 (penicillinase) from Escherichia coli OXA1 using ampicillin (40 uM) as a substrate
Chain of Beta-lactamase OXA-1 (P13661 whole entry): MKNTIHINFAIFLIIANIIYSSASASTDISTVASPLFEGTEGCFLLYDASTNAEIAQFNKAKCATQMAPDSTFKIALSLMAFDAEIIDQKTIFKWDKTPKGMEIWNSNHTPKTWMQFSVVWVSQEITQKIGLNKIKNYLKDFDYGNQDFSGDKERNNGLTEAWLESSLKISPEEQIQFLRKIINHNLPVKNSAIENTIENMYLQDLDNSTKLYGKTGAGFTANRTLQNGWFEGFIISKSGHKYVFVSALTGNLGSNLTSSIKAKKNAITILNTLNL
Procedure, shortened: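 Isolated β-lactamase tested by microiodometric assay, measuring substrate hydrolysis. Ampicillin substrate at 40 μM. Value reported as the 50% inhibitory concentration.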

[18] = Inhibitory activity against cephalosporinase from Proteus vulgaris TH-147 using cephalexin (40 uM) as a substrate
Procedure, shortened: (§4)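 Isolated β-lactamase (cephalosporinase) was inhibited in a microiodometric assay. Substrate concentration was 40 μM, and the 50% inhibitory concentration (M) was determined.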

[19] = Inhibitory activity against cephalosporinase from Proteus morganii TH-64 using cephalothin (40 uM) as a substrate; […]; parameters: species or system Morganella morganii; procedure, shortened: as §4

Compound | MIC [2] [µg/mL] | MIC [3] [µg/mL] | MIC [4] [µg/mL] | MIC [5] [µg/mL] | MIC [6] [µg/mL] | MIC [7] [µg/mL] | MIC [8] [µg/mL] | MIC50 [1] [µg/mL] | MIC70 [1] [µg/mL] | further results
CC1(C)S[C@@H]2[C@H](/N=C/N3CCCCCC3)C(=O)N2[C@H]1C(=O)O [AMDINOCILLIN] |  |  |  |  |  |  |  | 3.13 (≈ 9.62 µM) | 12.5 (≈ 38.4 µM) | 
CC1(C)S[C@@H]2[C@H](NC(=O)[C@H](N)c3ccccc3)C(=O)N2[C@H]1C(=O)O [AMPICILLIN] |  |  |  |  |  |  |  | 400 (≈ 1140 µM) | >400 | MIC [9]: 400 µg/mL (≈ 1140 µM); MIC [10]: 25 µg/mL (≈ 71.5 µM); MIC [11]: 200 µg/mL (≈ 572 µM); MIC [12]: 25 µg/mL (≈ 71.5 µM); MIC [13]: 400 µg/mL (≈ 1140 µM); MIC [14]: > 400 µg/mL; MIC [15]: 200 µg/mL (≈ 572 µM)
CC1(C)S[C@@H]2[C@H](/N=C/N3CCCCCC3)C(=O)N2[C@H]1C(=O)O.CC1(C)[C@H](C(=O)O)N2C(=O)C[C@H]2S1(=O)=O |  |  |  |  |  |  |  | 0.1 | 0.39 | 
CC1(C)[C@H](C(=O)O)N2C(=O)C[C@H]2S1(=O)=O.CCN1CCN(C(=O)N[C@@H](C(=O)N[C@@H]2C(=O)N3[C@@H]2SC(C)(C)[C@@H]3C(=O)O)c2ccccc2)C(=O)C1=O |  |  |  |  |  |  |  | 12.5 | 25 | 
CC1(C)[C@H](C(=O)O)N2C(=O)C[C@H]2S1(=O)=O [SULBACTAM] |  |  |  |  |  |  |  |  |  | IC50 [16]: 1 µM; IC50 [17]: 22 µM; IC50 [18]: 0.8 µM
CC1(C)S[C@@H]2[C@H](NC(=O)[C@H](N)c3ccccc3)C(=O)N2[C@H]1C(=O)O.CC1(C)[C@H](C(=O)O)N2C(=O)C[C@H]2S1(=O)=O | 3.13 | 6.25 | 0.2 | 1.56 | 6.25 | 0.78 | 0.2 | 12.5 | 100 | 
CC1=C(C(=O)O)N2C(=O)[C@@H](NC(=O)[C@H](N)c3ccccc3)[C@H]2SC1 [CEPHALEXIN ANHYDROUS] |  |  |  |  |  |  |  | 25 (≈ 72 µM) | 100 (≈ 288 µM) | 
CCN1CCN(C(=O)N[C@@H](C(=O)N[C@@H]2C(=O)N3[C@@H]2SC(C)(C)[C@@H]3C(=O)O)c2ccccc2)C(=O)C1=O [PIPERACILLIN] |  |  |  |  |  |  |  | 50 (≈ 96.6 µM) | 200 (≈ 386 µM) | 
O=C(O)[C@H]1/C(=C/CO)O[C@@H]2CC(=O)N21 [CLAVULANIC ACID] |  |  |  |  |  |  |  |  |  | IC50 [19]: Not Active; IC50 [17]: 3.2 µM; IC50 [18]: 0.16 µM

Further lines, with some results ahead:

MIC [2] [µg/mL] | MIC [3] [µg/mL] | MIC [4] [µg/mL] | MIC [5] [µg/mL] | MIC [6] [µg/mL] | MIC [7] [µg/mL] | MIC [8] [µg/mL] | Compound | MIC50 [1] [µg/mL] | MIC70 [1] [µg/mL] | further results
100 | 25 | 0.39 | 1.56 | 100 | 50 | 0.78 | CC1(C)S[C@@H]2[C@H](NC(=O)C(N)c3ccccc3)C(=O)N2[C@H]1C(=O)O.C[C@]1(Cn2cc([Si](C)(C)C)nn2)[C@H](C(=O)[O-])C2C(=O)CC2S1(=O)=O.[Na+] (stereo not given in full) |  |  | 
12.5 | 0.78 | 0.2 | 0.39 | 3.13 | 3.13 | 0.2 | CC1(C)S[C@@H]2[C@H](NC(=O)C(N)c3ccccc3)C(=O)N2[C@H]1C(=O)O.COC(=O)c1cn(C[C@@]2(C)[C@H](C(=O)[O-])C3C(=O)CC3S2(=O)=O)nn1.[Na+] (stereo not given in full) |  |  | 
25 | 0.78 | 0.2 | 0.39 | 6.25 | 6.25 | 0.2 | CC1(C)S[C@@H]2[C@H](NC(=O)C(N)c3ccccc3)C(=O)N2[C@H]1C(=O)O.COC(=O)c1cnnn1C[C@@]1(C)[C@H](C(=O)[O-])C2C(=O)CC2S1(=O)=O.[Na+] (stereo not given in full) |  |  | 
